Published values from different studies.
Compare with care: the assays were run in different laboratories.
SETD7: Histone-lysine N-methyltransferase SETD7 (SETD7, Homo sapiens, UniProt Q8WTS6)
UCHL1: Ubiquitin carboxyl-terminal hydrolase isozyme L1 (UCHL1, Homo sapiens, UniProt P09936)
MMP2: 72 kDa type IV collagenase (MMP2, Homo sapiens, UniProt P08253)

CC(C)=CCCC1(C)C=Cc2c(O)c3c(c(CC=C(C)C)c2O1)OC12C(=CC4CC1C(C)(C)OC2(C/C=C(/C)C(=O)O)C4O)C3=O (stereo not drawn) — inhibition (SETD7; cell-free assay; 10 µM): 11%
C#Cc1n[nH]c2c(-c3cn([C@@H](C)c4ccccn4)c(=O)[nH]c3=O)cc(F)cc12 — inhibition (Casein kinase I isoform gamma-1 (CSNK1G1, Homo sapiens, UniProt Q9HCP0); enzyme activity, inhibitor; 0.1 µM): 2.6%
CCOC(=O)c1ccc(OC(=O)CCCCCNC(=N)N)cc1 — inhibition (UCHL1; enzyme activity, inhibitor; 10 µM): 5%
Nc1c(S(=O)(=O)O)cc(Nc2ccc(Nc3nc(Cl)nc(Nc4cccc(S(=O)(=O)O)c4)n3)c(S(=O)(=O)O)c2)c2c1C(=O)c1ccccc1C2=O — inhibition (SETD7; cell-free assay; 10 µM): 93%
CN1CCN(c2nc(N)c3ccccc3n2)CC1 — inhibition (Neuronal acetylcholine receptor subunit alpha-7 (CHRNA7, Homo sapiens, UniProt P36544); ligand displacement, radioligand; 0.1 µM): 31.9%
O=C(Nc1cccnn1)N1CCN([C@@H]2CCOc3cc(C(F)(F)F)ccc32)CC1 — inhibition (Prostacyclin receptor (PTGIR, Homo sapiens, UniProt P43119); cell-free assay; 20 µM): -15%
Cn1cc(-c2cc(F)cc(N3CCn4c(cc5c4CCCC5)C3=O)c2CO)cc(Nc2ccc(N3CCN(C4COC4)CC3)cn2)c1=O — inhibition (G protein-coupled receptor kinase 6 (GRK6, Homo sapiens, UniProt P43250); enzyme activity, inhibitor; 0.1 µM): 4%
CC(C)C[C@H](NC(=O)[C@H](Cc1ccccc1)NC(=O)c1cnccn1)B(O)O — inhibition (Lysosomal protective protein (CTSA, Homo sapiens, UniProt P10619); cell-free assay, inhibitor; 33 µM): 32.4%
CCN(CC)CCCC[C@H](NC(=O)[C@H](CC(C)C)NC(=O)[C@H](C)NC(=O)[C@H](Cc1ccccc1)NC(=O)c1ccc(C(C)(C)C)cc1)C(=O)N[C@@H](CO)C(=O)OC — inhibition (Galanin receptor type 2 (GALR2, Homo sapiens, UniProt O43603); ligand displacement, radioligand; 10 µM): -21%
CN(C)C(=O)COC(=O)Cc1ccc(OC(=O)c2ccc(NC(=N)N)cc2)cc1 — inhibition (UCHL1; enzyme activity, inhibitor; 10 µM): 7%
Cn1cc(-c2cccc(N3CCc4c(sc5c4CC(C)(C)C5)C3=O)c2CO)cc(Nc2ccncn2)c1=O — inhibition (G protein-coupled receptor kinase 5 (GRK5, Homo sapiens, UniProt P34947); enzyme activity, inhibitor; 1 µM): -5%
COc1ccc(S(=O)(=O)N(CC(=O)NO)CC(C)C)cc1 — inhibition (MMP2; enzyme activity, inhibitor; 0.1 µM): 71%
Cc1ncc(C)n2nc(/C=C/c3nc(N4CCCC4)cc(N4CCOCC4)n3)nc12 — inhibition (MMP2; enzyme activity, inhibitor; 10 µM): 3%
c1ccc(C(NCCNC(c2ccccc2)c2ccccc2)c2ccccc2)cc1 — inhibition (Coagulation factor X (F10, Homo sapiens, UniProt P00742); enzyme activity, inhibitor; 10 µM): -9%
N=C(N)c1ccc2cc(OC(=O)c3ccc(N=C(N)N)cc3)ccc2c1 — inhibition (UCHL1; enzyme activity, inhibitor; 10 µM): 0%
